# In PubChem BioAssay:
# Values without a mark were called inactive. Inconclusive results are not listed. Activity calls are given as the source filed them.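 Rule for the calls, unless noted: active = viability increase at or above a cutoff of the median across tested compounds plus 3 SD (cut at about 8.5% in these data, passing the limit was not always enough); inconclusive = some gains above the cutoff, reason not given; inactive = the rest.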
# Assays:
# [1] = S. cerevisiae growth inhibition in permissive medium (OD615), pilot counter-assay for S. cerevisiae lifespan shortening project, permissive growth control (AID 705;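 active = growth inhibition above 25% in both replicates, a cutoff set 3 SD above the mean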); conditions: OD615, 24 h, at 10 µM, stronger effect = higher value
# Summary of the method: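 Material: engineered DeaD yeast; compound dosing: one dose 10 µM, DMSO 0.25% final; measure: yeast growth inhibition indicated by reduced 24 h OD615; detection: OD615 turbidity read; incubation: cells pre-grown 4 h, then 24 h compound exposure, 30 °C humidified; medium: permissive synthetic complete medium with raffinose and galactose carbon sources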
# [2] = S. cerevisiae growth inhibition in restrictive medium, OD615, pilot screen, restrictive growth control, yeast lifespan reduction project (AID 706;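 active = growth inhibition above a set limit, 3 SD over mean compound inhibition, in both replicates, cut at about 43% in these data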;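 note: modified DeaD lifespan yeast strain shifted to restrictive glucose medium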); conditions: OD615, 48 h, at 10 µM, stronger effect = higher value
# Summary of the method: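 material = engineered S. cerevisiae DeaD strain | medium = glucose-based CSMM-D restrictive medium | times = 4 h pre-incubation, 48 h exposure at 30 °C | technique = OD615 absorbance reading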
# [3] = doxorubicin toxicity protection in MRP-1 cells – H69AR cells, CellTiter-Glo, duplicate, MRP-1 activator project, pilot screen (AID 807); conditions: H69AR viability with doxorubicin, CellTiter-Glo luminescence; at 10 µM; stronger effect = higher value;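 note: compound pretreatment 18-22 h then 72 h combined with doxorubicin; 0% = doxorubicin alone and 100% = vehicle without doxorubicin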
# [4] = viability of HCT116 without oncogenic beta-catenin – human colon tumor cells, pilot screen (AID 823;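 active = cell viability at or below a set limit in both duplicate runs, the limit being the all-compound median minus 4 SD, cut at about 23% in these data, passing the limit was not always enough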;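 note: 0% = wells killed by 20 µM Hyamine and 100% = untreated DMSO cell wells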); conditions: HCT116 beta-catenin knockout viability, CellTiter-Glo, 60 h; at 10 µM; stronger effect = lower value
# [5] = viability of PTEN-null HCT116 cells – cell-based, HCT116 clonal line, CellTiter-Glo, pilot screen (AID 824;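 active = viability at or below 27.92% in each of two runs, the all-compound median minus 4 SD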;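 note: 0% = 20 µM Hyamine control and 100% = vehicle cell control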); conditions: HCT116 PTEN-deleted viability, 60 h, at 10 µM, stronger effect = lower value
# [6] = RAM pathway blockade in budding yeast – dse1pr::URA3 reporter, 5-FOA selection, pilot screen (AID 869;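 active = inhibition over a set limit, the all-compound mean plus 3 SD, in both replicate runs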;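 note: 0% = DMSO wells with no growth and 100% = 10 µM 1-NA-PP1 with full growth; RAM network block rescues cells from 5-FOA so hits raise OD615 growth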); conditions: S. cerevisiae dse1pr::URA3 5-FOA growth, OD615, 2 d; at 10 µM; stronger effect = higher value; strain carries analog-sensitive mutant Cbk1 kinase
# [7] = RAM signaling pathway blockade in yeast – S. cerevisiae, Pdr1DBD-CYC8 efflux-inhibited sensitized strain, primary screen (AID 1298;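 active = RAM network inhibition above 8.4% in each of two replicates, 3 SD over the compound average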;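 note: 0% = DMSO untreated cells without growth and 100% = 10 µM 1-NA-PP1 full growth; higher means more yeast growth rescued from 5-FOA killing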); conditions: S. cerevisiae cbk1-as DSE1-URA3 strain, 5-FOA growth OD615, 2 d; at 50 µM; stronger effect = higher value
SMILES,growth inhibition [1],growth inhibition [2],viability increase [3],viability [4],viability [5],inhibition [6],RAM network inhibition [7]
Cc1cc2c3nonc3ccc2n1-c1ccccc1,-16.1%,-15%,-2.59%,83%,86%,0.9%,6.15%
O=C1C(=O)N(CCCn2ccnc2)C(c2cccnc2)/C1=C(/O)c1ccc(Cl)cc1 (configuration not stated),-11.6%,-4.88%,-0.32%,97.2%,98.6%,0.905%,1.1%
Cc1ccc(-c2nc(-c3ccccc3)no2)c(Cl)c1,-6.6%,-11.1%,-4.72%,78.9%,78%,3.96%,3.45%
CCOc1ccc(-c2nc(-c3ccccc3)no2)cc1OCC,-16.6%,-29.6%,2.12%,106%,91%,3.66%,5.86%
O=C1C(=C(O)c2ccccc2)C(=O)c2ccccc21,-20.4%,2.15%,-3.04%,107%,103%,-0.26%,-1.88%
Cc1ccc(OCc2nc(-c3ccccn3)no2)c(Br)c1,1.26%,4.31%,1.13%,86.7%,84.9%,-0.35%,1.62%
COc1ccc(S(=O)(=O)N2CCN(C)CC2)c2ccccc12,-8.04%,-2.78%,-3.62%,102%,91.3%,1.06%,2.19%
CN1CCN(C(=O)c2ccccc2NC(=O)c2cccs2)CC1,-11%,-8.35%,-2.33%,98.5%,91.7%,0.45%,2.03%
CCOC(=O)CSC(CC)C(=O)Nc1nnc(C(C)C)s1 (configuration not stated),5.7%,9.58%,-1.46%,94.6%,94.7%,1%,9.23%
CCOC(=O)N1CCN(c2nc(C)cc(C(F)(F)F)n2)CC1,1.86%,-23.3%,2.84%,102%,96.5%,2.92%,2.23%
Cc1ccc(Cl)cc1N1CCN(C(=O)C2CCC(=O)N2C(C)C)CC1 (configuration not stated),-2.15%,-5.95%,2.45%,93.6%,85.8%,-0.505%,5.7%
COC(=O)COC(=O)c1ccc(O)cc1,7.13%,4.2%,-0.65%,99.5%,102%,2.5%,2.15%
CCOC(=O)c1cccc(NC(=O)CNC(=O)C2CCCCC2)c1,3.97%,2.92%,-0.32%,96.1%,99.2%,0.655%,-0.72%
CCN=C(Nc1ccc2c(c1)OCO2)SC1CC(=O)N(c2ccccc2F)C1=O (configuration not stated),-4.17%,-8.21%,-1.9%,97%,95.9%,3.15%,10.8%
CC(=O)Oc1ccc(C(=O)Nc2nnc(C)s2)cc1,-10.4%,-4.59%,-2.2%,100%,104%,2.9%,-0.78%
Cc1ccc(OCCN2CCCCCC2)c(C)c1,-6.26%,2.46%,-3.81%,71.1%,70.4%,1.21%,2.8%
Cn1c(=O)oc2cc(S(=O)(=O)N3CCCC(C(=O)N4CCc5ccccc5C4)C3)ccc21 (configuration not stated),1.16%,-8.79%,-2.62%,87.8%,84.9%,1.8%,-0.89%
O=C(c1ccccc1)n1nc(-c2ccccc2)nc1NCc1ccco1,-15.5%,-17%,0.43%,96.7%,98.1%,2.25%,6.58%

SMILES,growth inhibition [1],growth inhibition [2],viability increase [3],viability [4],viability [5],inhibition [6],RAM network inhibition [7]
C(=N\c1nccs1)/c1cccnc1,-7.2%,-11.4%,-0.86%,108%,100%,0.235%,2.23%
Cc1ccc(OCCSc2cc(C)nc(N)n2)cc1,-3.51%,-3.22%,0.4%,95.6%,96%,1.12%,0.05%
O=C(c1nnc(Cc2ccc(Cl)cc2)o1)N1CCc2ccccc2C1,-7.83%,7.34%,3.24%,103%,107%,0.135%,4.39%
CCOc1ccc2nc(NC(=O)c3ccoc3C)sc2c1,1.53%,-12.2%,-6.35%,19.1% (active),17.1% (active),1.03%,2.4%
CC(=O)c1c(C)nc2ccc(Br)cc2c1C(=O)O,-10.2%,8.3%,-1.9%,98.2%,97.4%,1.79%,1.15%
O=C(NCC1CCCO1)c1ccc(CS(=O)(=O)c2ccc(Br)cc2)o1 (configuration not stated),-9.31%,-13.1%,-1.53%,97.8%,97.9%,1.06%,2.45%
COc1ccccc1NC(=O)N1CCN(c2ccc3nncn3n2)CC1,-3.47%,0.79%,0.48%,106%,103%,-0.315%,0.69%
COc1cc(NC(=O)C2CCCN2S(=O)(=O)c2ccc3c(c2)CCC(=O)N3)cc(OC)c1 (configuration not stated),-15.3%,-5.1%,-1.09%,97.7%,105%,1.09%,1.33%
COc1ccc(N(C)C(=O)c2ccc3snnc3c2)cc1,4.09%,-8.11%,-1.56%,105%,94.3%,2.6%,0.05%
COc1ccccc1S(=O)(=O)Cc1ccc(C(=O)N2CCCC2)o1,-3.58%,-4.36%,-1.51%,108%,101%,0.935%,0.94%
Cc1ccccc1-n1nc(C(=O)O)c(C)c(C#N)c1=O,-3.86%,-6.29%,-0.28%,97.8%,98.6%,2.41%,3.52%
CCNc1ccc(C(=O)OCC)cc1NC(=O)c1cccc(N(C)C)c1,-8.58%,2.37%,-5.51%,18.4% (active),19.1% (active),0.385%,2.72%
O=C1N=C(N2CCOCC2)SC1=C1CCCCC1,-8.5%,-2.34%,-2.09%,98%,97.1%,1.17%,1.84%
COc1ccc(N2C(=O)CC(c3ccc(OC(C)C)cc3)C2=O)cc1 (configuration not stated),-5.08%,-8.6%,1.46%,97.9%,104%,1.39%,3.45%
Cc1cc(N2CCN(C3CCCCC3)CC2)nc2cccc(O)c12,-7.5%,-31.3%,-4%,61%,62.8%,2.71%,4.45%
Cc1ccc2oc(=O)c3cnn(CC(=O)Nc4ccccc4N4CCN(C)CC4)c3c2c1,0.52%,-25.3%,-6.16%,8.9% (active),6.03% (active),-0.415%,-0.65%
Cc1ccc(/C=N/n2c(C)nnc2C)cc1,-5.29%,-2.88%,-1.74%,87.4%,99.1%,0.135%,0.41%
CC1(C)Cc2c(C#N)c(N)sc(=S)c2CO1,21.9%,67% (active),-1.77%,101%,106%,1.27%,2.98%
